Our source for the IC50 and Activity values is ChEMBL document CHEMBL2390832, “Synthesis and activity evaluation of tilorone analogs as potential anticancer agents” (Eur J Med Chem, 2013).

A short description of test [1]: Anticancer activity against human Hep3B cells after 48 hrs by MTT assay. It is filed as functional, cell-based, Hep 3B2. In short, it runs like this:
(§1)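 Cells seeded at 1 × 10⁴/well in DMEM with 10% FBS and left overnight at 37 °C, 5% CO₂. Five concentrations (1 µM–100 µM) diluted in DMEM were added and incubated for 48 h. MTT (10 µl of 5 mg/ml) was then added for 4 h at 37 °C. Formazan was dissolved in DMSO and absorbance read at 490 nm. At least three parallel runs; IC50 by regression analysis.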
(Tetrazolium assays rely on reduction of a dye to a coloured formazan, in cell work by metabolically active cells.)

Test [2] has as its system HeLa. The test is described as follows: Anticancer activity against human HeLa cells after 48 hrs by MTT assay. In kind it is functional, cell-based. In short, it runs like this: as §1
Test [3] concerns A549. As to the kind of experiment: Anticancer activity against human A549 cells after 48 hrs by MTT assay. The conditions noted are these: A549, 48 h. In kind it is functional, cell-based. In short, it runs like this: as §1
In another test the test system is Vero. The test is described as follows: Cytotoxicity against African green monkey Vero cells after 48 hrs by MTT assay. In kind it is cell-based. The settings on record: Chlorocebus sabaeus. In short, it runs like this: as §1
A further test deals with HEK-293T. The test is described as follows: Cytotoxicity against human HEK293T cells after 48 hrs by MTT assay. It is filed as cell-based. In short, it runs like this: as §1
For test [4], the system named is HeLa. The test is described as follows: Anticancer activity against human HeLa cells at =/> 100 uM after 48 hrs by MTT assay. It is filed as functional, cell-based.
Test [5] relates to A549. As to the kind of experiment: Anticancer activity against human A549 cells at =/> 100 uM after 48 hrs by MTT assay. In kind it is functional, cell-based.
The next test deals with Hep 3B2. The test is described as follows: Anticancer activity against human Hep3B cells at =/> 100 uM after 48 hrs by MTT assay. In kind it is functional, cell-based.

Where a name gives a salt, the structure may show the parent alone. Activity calls are given as the source filed them. The calls are words filed in the database; no cut-off is given here.

`CCN(CC)CCOc1ccc2c(c1)C(=O)c1cc(OCCCl)ccc1-2`: the IC50 (in test [1]; with HeLa [2]; in the test on A549 [3]) was more than 100 µM each time.
On to `CC(C)NCCOc1ccc2c(c1)C(=O)c1cc(OCCNC(C)C)ccc1-2`, for which the IC50 (as a rule, the midpoint of a concentration-inhibition curve) stood at 8.89 µM in test [1]; 1.72 µM in the test on HeLa [2]; 14.8 µM in the test with Vero; 13.8 µM in the test with HEK-293T; 2.43 µM with A549 [3].
For the compound `CC(C)SCCOc1ccc2c(c1)C(=O)c1cc(OCCSC(C)C)ccc1-2`, the result with HeLa [4], with A549 [5] and in the test with Hep 3B2 was inactive.
With `CCN(CC)CCOc1ccc(-c2coc3cc(OCCN(CC)CC)ccc3c2=O)cc1`, the concentration for half-maximal inhibition (IC50) worked out at 35.2 µM in test [1]; 26.4 µM with HeLa [2]; 102 µM in the test with Vero; 107 µM with HEK-293T; 19.4 µM in the test with A549 [3].
Consider `CCCCNCCOc1ccc2c(c1)C(=O)c1cc(OCCNCCCC)ccc1-2`, for which the IC50 in test [1] was determined as 3.34 µM; with HeLa [2], 2.21 µM; in the test with Vero it was 8.89 µM; with HEK-293T, 11 µM; in the test with A549 [3] it was 2.65 µM.
`O=c1c(-c2ccc(OCCCBr)cc2)coc2cc(OCCCBr)ccc12`: the outcome with HeLa [4], in the test with A549 [5] and in the test with Hep 3B2 was inactive.
For `CC(C)(C)SCCOc1ccc2c(c1)C(=O)c1cc(OCCSC(C)(C)C)ccc1-2`, the outcome in the test on HeLa [4], in the test with A549 [5] and with Hep 3B2 was inactive.
As to `CCCNCCOc1ccc2c(c1)C(=O)c1cc(OCCNCCC)ccc1-2`, the IC50 in test [1] amounted to 5.17 µM; in the test on HeLa [2] it was 2.73 µM; with Vero, 8.47 µM; with HEK-293T it was 8.59 µM; in the test on A549 [3], 2.96 µM.
`O=c1c(-c2ccc(OCCCl)cc2)coc2cc(OCCCl)ccc12`: the outcome with HeLa [4], in the test on A549 [5] and with Hep 3B2 was inactive.
Turning to `CN(C)CC(O)COc1ccc2c(c1)C(=O)c1cc(OCC(O)CN(C)C)ccc1-2` (centres undefined), the IC50 in test [1] is 18.3 µM; in the test with HeLa [2], 11.7 µM; in the test on Vero it was 20.9 µM; in the test with HEK-293T it was 28.3 µM; in the test on A549 [3] it was 12.6 µM.
Regarding `CCN(CC)CCCOc1ccc(-c2coc3cc(OCCCN(CC)CC)ccc3c2=O)cc1`, the IC50 is 76.1 µM in test [1], 82.4 µM in the test with HeLa [2] and 73.5 µM with A549 [3].
In the case of `O=C1c2cc(OCC(O)CN3CCCCC3)ccc2-c2ccc(OCC(O)CN3CCCCC3)cc21` (centres undefined), the IC50 in test [1] was determined as 6.76 µM; in the test with HeLa [2], 1.82 µM; in the test with Vero, 13 µM; with HEK-293T, 17.9 µM; with A549 [3], 1.4 µM.
With `CCN(CC)CCOc1ccc2c(c1)C(=O)c1cc(OCCN(CC)CC)ccc1-2` [TILORONE HYDROCHLORIDE], the IC50 in test [1] was 38.8 µM; in the test with HeLa [2], 40 µM; in the test with Vero it was 89.5 µM; in the test on HEK-293T, 76.4 µM; in the test on A549 [3], 32.6 µM.
The like results for `CCCN(CCC)CC(O)COc1ccc(-c2coc3cc(OCC(O)CN(CCC)CCC)ccc3c2=O)cc1` (centres undefined) were, in that order, 6.52 µM, 5.17 µM, 35.5 µM, 39.6 µM and 4.26 µM.
Take `CCOc1ccc2c(c1)C(=O)c1cc(OCCN(C)C)ccc1-2`: the IC50 (in test [1]; in the test with HeLa [2]; in the test with A549 [3]) was more than 100 µM each time.
Consider `O=C1c2cc(OCCn3cncn3)ccc2-c2ccc(OCCn3cncn3)cc21`, for which the IC50 (in test [1]; with HeLa [2]; in the test with A549 [3]) was more than 100 µM each time.
Take `CC(C)(C)NCCOc1ccc2c(c1)C(=O)c1cc(OCCNC(C)(C)C)ccc1-2`: the 50% inhibitory concentration (IC50) in test [1] was 20.1 µM; with HeLa [2], 9.17 µM; in the test with Vero it was 25.3 µM; in the test on HEK-293T, 19.8 µM; in the test with A549 [3], 7.86 µM.
The like results for `CCCN(CCC)CC(O)COc1ccc2c(c1)C(=O)c1cc(OCC(O)CN(CCC)CCC)ccc1-2` (centres undefined) were, in that order, 9.43 µM, 6.78 µM, 57.8 µM, 54 µM and 7.42 µM.
Regarding `CCOc1ccc2c(c1)C(=O)c1cc(OCCN(CC)CC)ccc1-2`, the figures for the IC50 (in test [1]; in the test on HeLa [2]; in the test on A549 [3]) were 84.8 µM, 107 µM and more than 100 µM, respectively.
Regarding `CN(C)CCCOc1ccc(-c2coc3cc(OCCCN(C)C)ccc3c2=O)cc1`, the IC50 in test [1] was found to be 24.4 µM; with HeLa [2] it was 22.2 µM; in the test with Vero, 34.9 µM; in the test on HEK-293T, 41.9 µM; with A549 [3] it was 20.6 µM.
On to `CCOc1ccc2c(c1)C(=O)c1cc(OCCCl)ccc1-2`, for which the outcome in the test with HeLa [4], with A549 [5] and with Hep 3B2 was inactive.
Regarding `CCOc1ccc2c(c1)C(=O)c1cc(OCCO)ccc1-2`, the outcome in the test on HeLa [4], in the test on A549 [5] and with Hep 3B2 was inactive.
As to `O=C1c2cc(OCCn3ccnn3)ccc2-c2ccc(OCCn3ccnn3)cc21`, the IC50 (in test [1]; in the test on HeLa [2]; in the test with A549 [3]) was more than 100 µM each time.
As for `O=C1c2cc(OCCn3ccnc3)ccc2-c2ccc(OCCn3ccnc3)cc21`, the IC50 (in test [1]; in the test on HeLa [2]; in the test with A549 [3]) was more than 100 µM throughout.
Regarding `CCN(CC)CC(O)COc1ccc(-c2coc3cc(OCC(O)CN(CC)CC)ccc3c2=O)cc1` (centres undefined), the IC50 was determined as 30.4 µM in test [1]; 27.8 µM with HeLa [2]; 60.1 µM in the test with Vero; 52.9 µM with HEK-293T; 25 µM in the test with A549 [3].
The like results for `O=c1c(-c2ccc(OCC(O)CN3CCCCC3)cc2)coc2cc(OCC(O)CN3CCCCC3)ccc12` (centres undefined) were, in that order, 12 µM, 5.32 µM, 18.5 µM, 20.2 µM and 4.34 µM.
The like results for `CCN(CC)CC(O)COc1ccc2c(c1)C(=O)c1cc(OCC(O)CN(CC)CC)ccc1-2` (centres undefined) were, in that order, 21.5 µM, 20.2 µM, 48.6 µM, 56.4 µM and 16 µM.
